Reference: ChEMBL document CHEMBL4393740, “Preparation and biological evaluation of soluble tetrapeptide epoxyketone proteasome inhibitors” (Bioorg Med Chem, 2019)

Experiments:
[1] = molecular target: T1, Proteasome Macropain subunit MB1 (Homo sapiens, UniProt P28074); test: Inhibition of human chymotrypsin-like activity of 20S proteasome using Suc-LLVY-AMC as substrate pre-incubated for 10 mins followed by substrate addition and measured after 1 hr by spectrofluorimetry; conditions: read-out: IC50
T1 sequence (P28074 whole entry): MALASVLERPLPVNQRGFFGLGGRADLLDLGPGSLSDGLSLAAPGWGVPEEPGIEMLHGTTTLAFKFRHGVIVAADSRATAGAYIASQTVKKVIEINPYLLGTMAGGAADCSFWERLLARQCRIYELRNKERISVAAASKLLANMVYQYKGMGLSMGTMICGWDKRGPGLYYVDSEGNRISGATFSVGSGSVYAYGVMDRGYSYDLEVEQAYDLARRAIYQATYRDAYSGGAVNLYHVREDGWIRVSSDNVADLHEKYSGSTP

[2] = Half life in rat liver microsomes at 1 uM pre-incubated for 5 mins followed by NADP+ addition and measured up to 20 mins by LC-MS analysis; type: ADME, Microsome
[3] = Half life in monkey liver microsomes at 1 uM pre-incubated for 5 mins followed by NADP+ addition and measured up to 20 mins by LC-MS analysis; type: ADME, Macaca mulatta, Microsome; conditions: rhesus monkey
[4] = Half life in BALB/c mouse liver microsomes at 1 uM pre-incubated for 5 mins followed by NADP+ addition and measured up to 20 mins by LC-MS analysis; type: ADME, Microsome
Method in brief: (§1)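 Mixture held 1 µM compound, 0.5 mg/mL microsomal protein (in-house pooled Balb/c mouse or pooled human), 100 mM Tris-HCl pH 7.4, and an NADPH-generating system (5 mM isocitric acid, 0.2 U/mL isocitric dehydrogenase, 5 mM MgCl2, 1 mM NADP+). Preincubated 5 min at 37 °C, started with NADP+, sampled at 0, 5, 10, 20 min. Quenched with cold acetonitrile containing 1 µM phenytoin internal standard. Compound loss measured by LC-MS/MS. Controls omitted NADPH and/or microsomes.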

[5] = Half life in dog liver microsomes at 1 uM pre-incubated for 5 mins followed by NADP+ addition and measured up to 20 mins by LC-MS analysis; type: ADME, Canis lupus familiaris, Microsome
[6] = Half life in human liver microsomes at 1 uM pre-incubated for 5 mins followed by NADP+ addition and measured up to 20 mins by LC-MS analysis; type: ADME, Microsome; method in brief: as §1
[7] = Intrinsic clearance in rat liver microsomes at 1 uM pre-incubated for 5 mins followed by NADP+ addition and measured up to 20 mins by LC-MS analysis; type: ADME, Microsome; conditions: read-out: CLH
[8] = Intrinsic clearance in BALB/c mouse liver microsomes at 1 uM pre-incubated for 5 mins followed by NADP+ addition and measured up to 20 mins by LC-MS analysis; type: ADME, Microsome; conditions: read-out: CLH; method in brief: as §1
[9] = Intrinsic clearance in dog liver microsomes at 1 uM pre-incubated for 5 mins followed by NADP+ addition and measured up to 20 mins by LC-MS analysis; type: ADME, Canis lupus familiaris, Microsome; conditions: read-out: CLH
[10] = Intrinsic clearance in monkey liver microsomes at 1 uM pre-incubated for 5 min followed by NADP+ addition and measured up to 20 mins by LC-MS analysis; type: ADME, Macaca mulatta, Microsome; conditions: rhesus monkey, read-out: CLH
[11] = Intrinsic clearance in human liver microsomes at 1 uM pre-incubated for 5 min followed by NADP+ addition and measured up to 20 mins by LC-MS analysis; type: ADME, Microsome; conditions: read-out: CLH; method in brief: as §1
RPMI-8226 [12] = test: Antitumour activity against luciferase expressing human RPMI8226 cells xenografted in NOD/SCID mouse assessed as tumor growth at 2 mg/kg, iv qd for 21 days by caliper method relative to control; type: functional
Method in brief: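 NOD/SCID mice given subcutaneous 5 × 10^6 luciferase-expressing RPMI-8226 cells. Randomized at mean tumour 100-150 mm3, n = 3 per group. Dosed i.v. 2 mg/kg QD for 3 weeks. Tumour also imaged by IVIS, ROI […] taken 3 min after D-luciferin 150 mg/kg. Caliper volume V = length×width²/2, RTV = Vt/V0. T/C% = mean RTV treated / mean RTV control × 100.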

ARH-77 = test: Antitumour activity against human ARH77 cells xenografted in nude mouse assessed as tumor growth at 5mg/kg, iv dosed at day 1 ,4, 8 ,11, 15 and 18 for 3 weeks and measured every 2 days by caliper method relative to control; type: functional
Method in brief: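 Nude mice given subcutaneous 1 × 10^7 ARH77 cells. Randomized at mean tumour 100-150 mm3 into treatment and control groups, n = 5. Dosed i.v. 5 mg/kg on days 1, 4, 8, 11, 15 and 18 for 3 weeks. Tumours sized by caliper, V = length×width²/2, RTV = Vt/V0. T/C% = mean RTV treated / mean RTV control × 100.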

RPMI-8226 [13] = test: Cytotoxicity against human RPMI8226 cells assessed as cell viability measured after 72 hrs by celltiter96 aqueous cell proliferation assay; type: functional, cell-based; conditions: RPMI-8226, 72 h
Method in brief: (§2)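 Suspension cells in log phase plated at 5000 (RPMI8226) or 10000 (U266B1) cells per well. Viability read after 72 h by MTS-type CellTiter 96 AQueous One assay on a plate reader. IC50 reported, three repeats.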

U-266 = test: Cytotoxicity against human U266B1 cells assessed as cell viability measured after 72 hrs by celltiter96 aqueous cell proliferation assay; type: functional, cell-based; conditions: U-266, 72 h; method in brief: as §2
[14] = molecular target: Voltage-gated inwardly rectifying potassium channel KCNH2 (Homo sapiens, UniProt Q12809); test: Inhibition of human ERG in HEK293 cells assessed as effect on QT interval; type: cell-based; conditions: human, hek293
Voltage-gated inwardly rectifying potassium channel KCNH2, sequence (Q12809 whole entry): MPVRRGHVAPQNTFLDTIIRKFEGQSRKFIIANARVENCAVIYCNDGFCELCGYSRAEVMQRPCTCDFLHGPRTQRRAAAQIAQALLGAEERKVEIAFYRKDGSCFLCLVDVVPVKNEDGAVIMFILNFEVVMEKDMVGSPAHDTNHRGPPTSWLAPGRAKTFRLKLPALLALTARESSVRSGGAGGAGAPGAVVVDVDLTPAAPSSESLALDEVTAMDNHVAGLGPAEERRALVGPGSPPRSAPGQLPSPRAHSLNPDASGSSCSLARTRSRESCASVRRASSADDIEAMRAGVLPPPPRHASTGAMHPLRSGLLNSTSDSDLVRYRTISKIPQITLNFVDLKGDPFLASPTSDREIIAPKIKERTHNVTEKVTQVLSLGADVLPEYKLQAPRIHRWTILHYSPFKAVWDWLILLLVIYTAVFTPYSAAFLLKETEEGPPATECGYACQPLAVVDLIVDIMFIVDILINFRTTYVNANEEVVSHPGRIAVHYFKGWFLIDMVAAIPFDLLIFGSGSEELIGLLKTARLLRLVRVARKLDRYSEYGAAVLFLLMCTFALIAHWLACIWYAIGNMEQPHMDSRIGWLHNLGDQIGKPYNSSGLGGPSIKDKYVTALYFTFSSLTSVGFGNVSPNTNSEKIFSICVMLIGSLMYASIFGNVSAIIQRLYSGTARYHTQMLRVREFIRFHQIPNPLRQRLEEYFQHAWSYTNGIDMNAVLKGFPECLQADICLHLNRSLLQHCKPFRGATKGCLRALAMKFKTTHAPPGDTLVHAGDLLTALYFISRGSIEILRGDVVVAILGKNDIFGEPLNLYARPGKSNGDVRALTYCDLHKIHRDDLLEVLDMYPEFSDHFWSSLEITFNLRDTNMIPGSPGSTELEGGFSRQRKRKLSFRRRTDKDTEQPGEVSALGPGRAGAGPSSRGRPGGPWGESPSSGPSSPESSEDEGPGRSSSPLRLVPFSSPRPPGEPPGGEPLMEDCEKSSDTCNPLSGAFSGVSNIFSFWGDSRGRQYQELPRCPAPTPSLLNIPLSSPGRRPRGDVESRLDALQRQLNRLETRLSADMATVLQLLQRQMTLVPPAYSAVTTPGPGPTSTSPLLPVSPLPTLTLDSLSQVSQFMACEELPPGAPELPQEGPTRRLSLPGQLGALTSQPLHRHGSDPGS

[15] = Potency index, ratio of compound half life in human liver microsomes to carfilzomib half life in human liver microsomes; type: ADME, Microsome

IC50 [1]: 36.8 nM
half-life at 1 µM [2]: 1.36 min
half-life at 1 µM [3]: 0.211 min
half-life at 1 µM [4]: 1.1 min
half-life at 1 µM [5]: 0.243 min
half-life at 1 µM [6]: 1.07 min
microsomal CLint at 1 µM [7]: 1020 µL/min/mg
microsomal CLint at 1 µM [8]: 1250 µL/min/mg
microsomal CLint at 1 µM [9]: 5710 µL/min/mg
microsomal CLint at 1 µM [10]: 6560 µL/min/mg
microsomal CLint at 1 µM [11]: 1300 µL/min/mg
Ratio [15]: 4
Structure (SMILES): CC(C)C[C@H](NC(=O)[C@H](Cc1cscn1)NC(=O)CN1CCOCC1)C(=O)N[C@@H](Cc1ccccc1)C(=O)N[C@@H](CC(C)C)C(=O)[C@@]1(C)CO1
T/C (RPMI-8226 [12]): 49.5%
T/C (ARH-77): 37.6%
IC50 (RPMI-8226 [13]): 27.7 nM
IC50 (U-266): 24.5 nM
inhibition (INH) [14]: Not Active
